Laboratory results as given in ChEMBL document CHEMBL2016465, “Host-directed Inhibitors of Myxoviruses: Synthesis and in vitro Biochemical Evaluation” (ACS Med Chem Lett, 2011).

Legend:
[1] = tested on: Measles morbillivirus; test: Antiviral activity against Measles virus MVi/Alaska USA/16.00 genotype H2 infected in african green monkey Vero cells assessed as reduction in viral-induced cytopathogenicity; type: functional, organism-based; settings: MVi/Alaska USA/16.00 genotype H2, Vero
Outline: (§1)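 Run on actively dividing cells. EC50 from four-parameter variable-slope nonlinear regression, reported as the average of four experiments ± SEM. Highest concentration tested was 75 μM.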

[2] = (§2) Cytotoxicity against african green monkey Vero cells after 24 hrs by MTT assay; type: cell-based; settings: chlorocebus sabaeus, Vero cells
Outline: (§3)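 Run on confluent cell monolayers to reflect acute toxicity. CC50 is given as the range of two experiments. Highest concentration tested was 75 μM.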

[3] = tested on: Measles morbillivirus; test: Antiviral activity against Measles virus; type: functional, organism-based; outline: as §1
[4] = tested on: Vero; test: as §2; type: cell-based; settings: chlorocebus sabaeus, vero, 24 h; outline: as §3
[5] = tested on: Paramyxoviridae; test: Antiviral activity against Paramyxovirus measured 28 to 36 hrs post infection by cell based virus yield reduction assay; type: functional
[6] = tested on: Measles morbillivirus; test: Antiviral activity against Measles virus MVi/Alaska USA/16.00 genotype H2 infected in african green monkey Vero cells measured 28 to 36 hrs post infection by cell based virus yield reduction assay; type: functional, organism-based; settings: MVi/Alaska USA/16.00 genotype H2, Vero; outline: as §1
[7] = tested on: Mumps virus; test: Antiviral activity against Mumps virus; type: functional, organism-based; settings: Mumps orthorubulavirus
[8] = tested on: Respiratory syncytial virus; test: Antiviral activity against Respiratory syncytial virus; type: functional, organism-based; settings: human respiratory syncytial virus
[9] = tested on: Human respirovirus 3; test: Antiviral activity against Human parainfluenza virus 3; type: functional, organism-based
[10] = tested on: unidentified influenza virus; test: Antiviral activity against Influenza virus; type: functional, organism-based

Structure (SMILES) | EC50 [1] | also measured
COc1ccc(-n2c(CCC(=O)Nc3ccc(C)cc3Cl)nc3ccccc32)cc1 | > 150000 nM | –
COc1ccc(-n2c(SC(C)C(=O)Nc3ncc(C(F)(F)F)cc3Cl)nc3ccccc32)cc1 (racemic) | 400 nM | CC50 at 24 h [2]: 9200 nM
COc1ccc(Cn2c(NC(C)C(=O)Nc3ccc(C)cc3Cl)nc3ccccc32)cc1 (stereo not drawn) | > 150000 nM | –
CCOc1ccc(-n2c(SC(C)C(=O)Nc3cc(C)cc(C)n3)nc3ccccc32)cc1 (racemic) | 1200 nM | –
COc1ccc(-n2c(SC(C)C(=O)Nc3nc(C)c(Cl)cc3Cl)nc3ccccc32)cc1 (racemic) | 200 nM | CC50 at 24 h [2]: 7250 nM
COc1ccc(-n2c(SC(C)C(=O)Nc3nc(C)c(Br)cc3Br)nc3ccccc32)cc1 (racemic) | 500 nM | CC50 at 24 h [2]: 9700 nM
COc1ccc(-n2c(SC(C)C(=O)Nc3ncc(Cl)cc3Cl)nc3ccccc32)cc1 (stereo not drawn) | 350 nM | EC50 [3]: 200 nM; CC50 [4]: > 75000 nM
Cc1nnc(NC(=O)C(C)Sc2nc3ccccc3n2-c2ccc(F)cc2)nc1C (racemic) | 17400 nM | –
COc1ccc(Cn2c(SC(C)C(=O)Nc3ccc(C)cc3Cl)nc3ccccc32)cc1 (stereo not drawn) | 700 nM | CC50 [4]: > 75000 nM
COc1ccc(-n2c(SC(C)C(=O)Nc3ccc(Cl)cn3)nc3ccccc32)cc1 (racemic) | > 75000 nM | –
CC(Sc1nc2ccccc2n1-c1ccc(F)cc1)C(=O)Nc1ncc(Cl)cc1Cl (racemic) | 100 nM | CC50 at 24 h [2]: 5900 nM
COc1ccc(-n2c(SC(C)C(=O)Nc3nc(C)cc(Cl)n3)nc3ccccc32)cc1 (racemic) | > 75000 nM | –
COc1ccc(-n2c(SC(C)C(=O)Nc3nnc(C)c(C)n3)nc3ccccc32)cc1 (racemic) | 9300 nM | –
COc1ccc(-n2c(SC(C)C(=O)Nc3cc(C)no3)nc3ccccc32)cc1 (racemic) | 400 nM | CC50 [4]: > 75000 nM
COc1ccc(-n2c(S(=O)(=O)C(C)C(=O)Nc3ccc(C)cc3Cl)nc3ccccc32)cc1 (stereo not drawn) | > 150000 nM | –
O=C(CSc1nc2ccccc2n1-c1ccccc1)Nc1ncc(Cl)cc1Cl | – | EC50 [3]: 700 nM
Cc1ccc(NC(=O)C(C)Sc2nc3ccccc3n2Cc2ccccc2)c(Cl)c1 (stereo not drawn) | 400 nM | CC50 [4]: > 75000 nM
Cc1ccc(NC(=O)[C@H](C)Oc2nc3ccccc3n2Cc2ccccc2)c(Cl)c1 | > 150000 nM | –
COc1ccc(-n2c(S[C@@H](C)C(=O)Nc3ccc(C)cc3Cl)nc3ccccc32)cc1 | 300 nM | –
Cc1cccc(-n2c(SCC(=O)Nc3ncc(Cl)cc3Cl)nc3ccccc32)c1 | – | EC50 [3]: 2100 nM
COc1ccc(-n2c(SC(C)C(=O)Nc3cc(C)nn3C)nc3ccccc32)cc1 (racemic) | 500 nM | CC50 [4]: 75000 nM
COc1ccc(-n2c(SC(C)C(=O)Nc3nc(C)cs3)nc3ccccc32)cc1 (racemic) | 2800 nM | –
COc1ccc(-n2c(SC(C)C(=O)Nc3cc(Br)ccc3Br)nc3ccccc32)cc1 (racemic) | 1400 nM | –
COc1ccc(-n2c(S[C@H](C)C(=O)Nc3ccc(C)cc3Cl)nc3ccccc32)cc1 | 200 nM | –
COc1ccc(-n2c(SC(C)C(=O)Nc3ccc(C)cc3Cl)nc3ccccc32)cc1 (racemic) | 200 nM | EC50 [5]: 10 nM; EC50 [6]: 30 nM; EC50 [7]: 10 nM; EC50 [8]: 10 nM; CC50 [4]: > 75000 nM; EC50 [9]: 10 nM; EC50 [10]: 10 nM
COc1ccc(-n2c(SC(C)C(=O)Nc3ncc(C)cc3Cl)nc3ccccc32)cc1 (racemic) | 50 nM | CC50 at 24 h [2]: 880 nM
CCOc1ccc(-n2c(SC(C)C(=O)Nc3ncc(Cl)cc3Cl)nc3ccccc32)cc1 (racemic) | 100 nM | CC50 at 24 h [2]: 18500 nM
COc1ccc(-n2c([S+]([O-])C(C)C(=O)Nc3ccc(C)cc3Cl)nc3ccccc32)cc1 (stereo not drawn) | 1300 nM | CC50 [4]: > 75000 nM
